Bioassay records (PubChem)
ERAP1 inh: blocks human ERAP1 aminopeptidase activity; Q9NZ08; recombinant ERAP1, Leu-AMC fluorescence, 60 min; inhibition, % at 10.7 µM; 340,000 tested, 0.15% active;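 active = mean replicate inhibition of at least 30%, or all replicates individually reaching that 30% level; inactive = mean below 30% and not every replicate reaching it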;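 also: 0% = neutral control wells and 100% = L-leucinethiol positive control wells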
Target sequence (Q9NZ08 whole entry, looked up): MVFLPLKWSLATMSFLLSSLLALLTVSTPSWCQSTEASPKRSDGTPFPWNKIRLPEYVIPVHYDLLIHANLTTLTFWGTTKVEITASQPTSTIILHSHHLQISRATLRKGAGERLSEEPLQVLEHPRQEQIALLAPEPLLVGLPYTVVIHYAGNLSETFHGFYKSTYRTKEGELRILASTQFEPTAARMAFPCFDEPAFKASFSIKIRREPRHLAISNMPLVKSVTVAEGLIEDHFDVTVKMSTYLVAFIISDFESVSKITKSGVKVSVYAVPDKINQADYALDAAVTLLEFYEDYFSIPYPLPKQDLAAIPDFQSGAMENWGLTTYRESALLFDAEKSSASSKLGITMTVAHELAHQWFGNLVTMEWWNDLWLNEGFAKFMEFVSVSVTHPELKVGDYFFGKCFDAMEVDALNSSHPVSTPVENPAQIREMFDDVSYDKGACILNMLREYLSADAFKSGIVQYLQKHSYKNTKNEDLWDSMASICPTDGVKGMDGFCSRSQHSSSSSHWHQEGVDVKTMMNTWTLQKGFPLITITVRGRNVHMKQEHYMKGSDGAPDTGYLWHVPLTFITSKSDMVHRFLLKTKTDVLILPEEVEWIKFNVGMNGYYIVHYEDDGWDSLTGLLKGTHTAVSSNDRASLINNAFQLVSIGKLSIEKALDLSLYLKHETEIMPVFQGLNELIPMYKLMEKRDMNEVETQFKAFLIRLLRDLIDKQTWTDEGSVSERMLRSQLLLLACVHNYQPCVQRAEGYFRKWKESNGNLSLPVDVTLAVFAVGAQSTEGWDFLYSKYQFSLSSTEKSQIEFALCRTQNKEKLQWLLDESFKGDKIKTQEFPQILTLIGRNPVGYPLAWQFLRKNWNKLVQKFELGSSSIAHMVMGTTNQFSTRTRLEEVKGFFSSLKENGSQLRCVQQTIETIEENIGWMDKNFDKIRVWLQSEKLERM
PDI turbidity: blocks human protein disulfide isomerase activity; 350,000 tested, 0.052% active; P07237; inhibition, % at 10 µM; PDI insulin aggregation turbidity, A650, 90 min;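 active = mean inhibition across replicates of 30% or more, whatever share of single replicates reach that level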
ERp5 block: blocks human ERp5 reductase activity on insulin. ERp5 insulin aggregation, absorbance 650 nm, 90 min. 350,000 tested, 0.05% active. Q15084. inhibition, % at 9.99 µM;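 active = mean replicate inhibition above about 25%, with every replicate also reaching it, limit read from the data, passing the limit was not always enough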
FGF22 binding-1: shifts melting point of recombinant human FGF22. Q9HCT0. recombinant FGF22 thermal shift, SYPRO orange fluorescence; percent of sucrose octasulfate shift, DMSO zero. activity (Tm shift, normalised), % at 9.99 µM. 340,000 tested, 1.5% active. AID 651658;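 active = mean Tm shift, scaled 0 neutral to 100 positive control, at about 1.3% or above, every replicate too, limit read from the data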
S100A4 inh HTS: inhibitors of human S100A4 binding to myosin IIA peptide | P26447 | S100A4/TAMRA-MyoIIA peptide fluorescence polarization | inhibition, % at 10.7 µM | 360,000 tested, 0.14% active;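 active = mean inhibition of at least 70% across replicates, with every replicate also reaching that level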
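Test system: S100A4 monomer protein; Medium: HEPES pH 7.2 with CaCl2, KCl, NaCl, DTT, Triton; Probe or stimulus: TAMRA-labelled myosin IIA heavy-chain peptide probe, 5 nM; Doses: one dose per compound; Times: polarization read 5 min after assay mix addition, stable 5–60 min; Benchmarks: neutral control DMSO, positive control TFP.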
FGF22 binding-2: binders of human FGF22 by thermal shift. shares compounds with FGF22 binding-1. recombinant FGF22 thermal shift, SYPRO orange fluorescence. thermal shift activity, °C (ΔTm) at 38 µM. 1,000 tested, 2% active. AID 720646;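 active = fitted rise in melting shift crosses a set limit at or below the top valid dose tested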
FGF22 TSA: FGF22 (human) binding by thermal shift; shares compounds with FGF22 binding-1; Thermal shift assay, SYPRO orange, melting temperature shift; Tm shift (activity), % at 38 µM; 50 tested, under 10 active;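 active = compounds whose fitted dose curve of melting temperature shift rises past a set threshold within the tested doses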
SYPRO no-protein: compound-only SYPRO artifact for FGF22 binders. 1,000 tested, 2% active. shares compounds with FGF22 binding-1. compound-only SYPRO orange thermal shift counter-screen, no protein. AID 743019. AC50, µM (highest dose often 38 µM);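 active = rising signal whose fitted curve reaches the 0.54 level within the top valid dose, showing a melting point, actives reach about 13 µM in these data; inactive = the rest, including activity in the opposite direction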; also: value is where the raw curve crosses a fixed level and not half-maximal
Numbers without * were called inactive; i = inactive; nt = no result shown; ! = a repeat was not active; [ ] = another dose, or the depositor's remark. The entries come from a sample that favours hits as a whole.

SMILES	ERAP1 inh	PDI turbidity	ERp5 block	FGF22 binding-1	S100A4 inh HTS	FGF22 binding-2	SYPRO no-protein	others
O=C(N[C@@H]1C=C[C@H](CC(=O)N2CCCCC2)O[C@@H]1CO)c1cccc(F)c1	1	nt	1	1.3*	33	-0.043	i
CCCC(=O)N1CC2(C1)CN(C(=O)c1ccc(F)cc1)[C@@H](CO)c1[nH]c3cc(OC)ccc3c12	nt	nt	-3	nt	nt	nt	nt
COc1ccc(OC)c(Nc2ccc(Nc3cc(OC)ccc3OC)nn2)c1	1	-8	-1	1.8*	-1	-0.071	i
CC(C)NC(=O)N1C[C@@H]2[C@H](c3ccccc31)[C@@H](CO)N2C(=O)c1ccncc1	-6	nt	-8	-1	16	nt	nt
COc1ccc(CCNC(=O)C(=O)c2c(C)[nH]c3ccccc23)cc1	0	-5	5	0	3	nt	nt
O=C(NNC(=O)C1CCN(S(=O)(=O)c2ccccc2C(F)(F)F)CC1)c1ccccc1O	3	3	-1	2.6*	2	-0.15	i
CCCN(CC(=O)Nc1ccccc1C)C(=O)c1ccc(COc2ccccc2)cc1	-3	3	-5	0	1	nt	nt
COc1ccc(-c2nc(-c3ccc(O)cc3O)cs2)cc1OC	-3	4	-4	2.5*	3	0.11	i	FGF22 TSA=0
CCNC(=O)C(Sc1ccccc1)c1ccccc1 (configuration not stated)	nt	-8	nt	nt	nt	nt	nt
S=C(Nc1ccccc1Cl)NC1CCN(Cc2ccccc2)CC1	nt	1	nt	nt	nt	nt	nt
CCOC(=O)C1(Cc2ccccc2)CCN(Cc2cnn(C(C)C)c2)CC1	-1	1	-3	0	8	nt	nt
C[C@H]1CN([C@@H](C)CO)C(=O)c2cccc(NS(=O)(=O)c3cccs3)c2O[C@@H]1CN(C)Cc1ccc(Oc2ccccc2)cc1	-3	nt	-1	0	10	nt	nt
CC(C)(C)c1ccc2c(c1)C(=O)c1ccccc1C2=O	6	-4	-7	0	-2	nt	nt
C[C@@H]1CN([C@H](C)CO)C(=O)c2cc(/C=C/c3ccccc3)cnc2O[C@@H]1CN(C)C(=O)C1CCCCC1	0	nt	2	0	-29	nt	nt
CCCN(C)C[C@H]1Oc2cc(C#Cc3ccc(F)cc3)ccc2S(=O)(=O)N([C@H](C)CO)C[C@@H]1C	-2	3	-15	1.7*!	4	-0.19	i
CCNC(=O)C1(C)CCCN(C(=O)C2(c3ccc(Cl)cc3)CCCC2)C1 (configuration not stated)	1	9	9	1.6*	2	0.037	i
O=C(C[C@@H]1C[C@H]2c3cc(NC(=O)C4CCC4)ccc3O[C@H]2[C@@H](CO)O1)NCc1cc(F)ccc1F	1	nt	-4	28*	44	-0.028[42 µM]	i
C[C@H]1CN([C@@H](C)CO)S(=O)(=O)c2ccc(C#CC3CCCCC3)cc2O[C@@H]1CN(C)C	-7	nt	-1	1.3*	0	0.14[42 µM]	i
O=C(C1CC1)N1[C@H](CO)[C@H]2c3ccccc3N(S(=O)(=O)c3ccccc3)C[C@H]21	0	nt	-2	2.0*	2	0.009	i
Cc1ccc(S(=O)(=O)Nc2ccc3c(c2)C(=O)N([C@@H](C)CO)C[C@H](C)[C@@H](CN(C)CC2CCCCC2)O3)cc1	-2	nt	-1	1.5*	10	0.15[42 µM]	i
